This note sets out measurements from ChEMBL document CHEMBL4052615, “Discovery of 4-amino-3-arylsulfoquinolines, a novel non-acetylenic chemotype of metabotropic glutamate 5 (mGlu5) receptor negative allosteric modulators” (Eur J Med Chem, 2017).

For series [1], the target named is T1, Metabotropic glutamate receptor 5 (Homo sapiens, UniProt P41594). Put plainly: Displacement of [3H]M-MPEP from mGluR5 (unknown origin) measured after 60 mins. In a few lines:
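The [³H]M-MPEP competition used rat cortical membranes or human mGlu5a A18 cell membranes in Tris pH 7.6 buffer with MgCl₂ and CaCl₂, 60 min at 25°C. Curves were generally 7 concentrations in duplicate or triplicate. IC50 was converted to Ki by Cheng–Prusoff, with Kd from a Scatchard plot. Non-specific binding was defined with M-MPEP.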
Target sequence in this assay (P41594 whole entry): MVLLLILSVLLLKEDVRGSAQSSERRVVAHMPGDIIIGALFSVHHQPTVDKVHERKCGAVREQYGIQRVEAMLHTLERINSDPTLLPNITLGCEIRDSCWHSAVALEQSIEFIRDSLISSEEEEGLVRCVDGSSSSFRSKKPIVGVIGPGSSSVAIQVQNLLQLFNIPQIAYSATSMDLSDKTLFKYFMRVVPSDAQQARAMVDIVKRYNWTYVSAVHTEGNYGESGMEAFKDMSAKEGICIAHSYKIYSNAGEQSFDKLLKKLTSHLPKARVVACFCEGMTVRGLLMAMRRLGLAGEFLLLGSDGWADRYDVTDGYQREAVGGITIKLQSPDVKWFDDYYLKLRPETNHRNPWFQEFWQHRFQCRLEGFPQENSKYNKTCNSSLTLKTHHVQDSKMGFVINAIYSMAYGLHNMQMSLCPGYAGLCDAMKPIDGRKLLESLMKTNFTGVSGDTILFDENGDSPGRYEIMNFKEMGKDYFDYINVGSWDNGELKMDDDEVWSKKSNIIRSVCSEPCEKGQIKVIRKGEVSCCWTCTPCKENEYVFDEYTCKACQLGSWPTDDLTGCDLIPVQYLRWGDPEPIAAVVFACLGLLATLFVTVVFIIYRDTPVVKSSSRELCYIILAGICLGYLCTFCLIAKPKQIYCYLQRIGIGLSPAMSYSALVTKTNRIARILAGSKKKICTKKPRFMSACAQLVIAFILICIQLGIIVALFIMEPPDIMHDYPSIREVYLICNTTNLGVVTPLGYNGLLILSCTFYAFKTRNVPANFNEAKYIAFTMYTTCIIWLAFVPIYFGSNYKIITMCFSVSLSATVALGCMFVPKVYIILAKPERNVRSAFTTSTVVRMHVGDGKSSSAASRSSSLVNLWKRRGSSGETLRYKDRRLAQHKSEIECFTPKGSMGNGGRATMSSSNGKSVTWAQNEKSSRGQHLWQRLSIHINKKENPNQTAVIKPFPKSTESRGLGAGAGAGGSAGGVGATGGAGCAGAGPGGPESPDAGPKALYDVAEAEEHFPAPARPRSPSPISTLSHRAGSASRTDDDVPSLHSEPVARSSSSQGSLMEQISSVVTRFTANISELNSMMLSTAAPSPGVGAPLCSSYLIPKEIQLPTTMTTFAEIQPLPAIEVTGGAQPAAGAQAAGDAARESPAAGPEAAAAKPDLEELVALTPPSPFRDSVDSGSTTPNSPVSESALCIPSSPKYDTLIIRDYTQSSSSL

For series [2], the target named is T1, Metabotropic glutamate receptor 5. The experiment in a line: Displacement of [3H]M-MPEP from mGluR5 (unknown origin) at 1 uM measured after 60 mins relative to control. In a few lines: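 Rat cerebrocortical membranes or membranes from A18 cells expressing human mGlu5a, incubated with [³H]M-MPEP and test compound at 1 µM in 50 mM Tris pH 7.6 with 2 mM MgCl₂ and 2 mM CaCl₂, 60 min at 25°C. Non-specific binding was taken with […]. Result is % displacement, run in duplicate or triplicate.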
Target sequence in this assay (P41594 21-1212 limits assumed): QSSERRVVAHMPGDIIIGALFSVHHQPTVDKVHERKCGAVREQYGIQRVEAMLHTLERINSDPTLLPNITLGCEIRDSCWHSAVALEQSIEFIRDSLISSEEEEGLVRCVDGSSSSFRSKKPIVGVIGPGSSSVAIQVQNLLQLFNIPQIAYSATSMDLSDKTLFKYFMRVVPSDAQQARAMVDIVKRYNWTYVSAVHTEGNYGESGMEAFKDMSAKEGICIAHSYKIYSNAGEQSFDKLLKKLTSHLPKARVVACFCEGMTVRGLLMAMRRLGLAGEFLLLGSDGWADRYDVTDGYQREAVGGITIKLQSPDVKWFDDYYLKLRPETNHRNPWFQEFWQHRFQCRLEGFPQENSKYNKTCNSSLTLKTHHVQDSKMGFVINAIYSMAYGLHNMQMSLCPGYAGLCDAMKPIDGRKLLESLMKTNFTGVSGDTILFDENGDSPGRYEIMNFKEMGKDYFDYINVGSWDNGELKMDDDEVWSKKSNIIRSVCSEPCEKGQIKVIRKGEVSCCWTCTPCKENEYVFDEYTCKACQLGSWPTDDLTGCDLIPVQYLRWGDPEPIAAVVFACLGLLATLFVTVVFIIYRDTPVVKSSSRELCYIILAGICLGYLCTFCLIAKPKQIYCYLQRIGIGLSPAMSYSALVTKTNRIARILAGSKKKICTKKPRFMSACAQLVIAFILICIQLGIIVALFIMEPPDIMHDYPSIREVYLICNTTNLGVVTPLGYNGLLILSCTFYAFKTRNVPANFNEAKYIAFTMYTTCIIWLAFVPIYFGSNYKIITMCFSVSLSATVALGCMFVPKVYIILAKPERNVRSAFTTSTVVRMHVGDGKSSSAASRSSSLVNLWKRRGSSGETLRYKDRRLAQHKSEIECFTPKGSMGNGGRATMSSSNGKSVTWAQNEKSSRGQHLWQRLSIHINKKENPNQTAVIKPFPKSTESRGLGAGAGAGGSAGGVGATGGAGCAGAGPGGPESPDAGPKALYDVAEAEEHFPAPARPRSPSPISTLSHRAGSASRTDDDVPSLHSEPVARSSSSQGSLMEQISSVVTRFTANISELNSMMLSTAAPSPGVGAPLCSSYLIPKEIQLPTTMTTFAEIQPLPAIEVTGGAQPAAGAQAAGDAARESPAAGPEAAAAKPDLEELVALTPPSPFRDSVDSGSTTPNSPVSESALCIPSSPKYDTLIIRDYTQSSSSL

The nature of series [3]: Drug level in blood of rat at 10 mg/kg, ip at 40 mins post dose. It is filed as ADME, organism-based. The settings on record: read-out: Drug uptake.
The subject of series [4] is Rattus norvegicus. Put plainly: Anxiolytic activity in ip dosed rat assessed as increase in water drinking time during punished period by Vogel punished drinking conflict test. Conditions: read-out: MED. It counts as functional. In a few lines:
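Rats were water-deprived 48 h. On test day, compound was given i.p. in 5% Tween/distilled water at 1, 3 or 10 mg/kg, n=8 per dose. A 30-s unpunished drinking period followed. Comparison to vehicle was by ANOVA with Duncan post-hoc, giving MED.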

The nature of series [5]: Aqueous solubility of the compound in water. It is filed as physicochemical.
The target of series [6] is Metabotropic glutamate receptor 1 (Homo sapiens) (UniProt Q13255). The experiment in a line: Activity at mGluR1 (unknown origin).

Converted amounts (≈) assume the structure as drawn. The source made the active and inactive calls. The calls are words filed in the database; no cut-off is given here. A value given as a limit tells only on which side of the number the result lay.

Sequence of Metabotropic glutamate receptor 1 (Homo sapiens) (Q13255 19-1194 limits assumed): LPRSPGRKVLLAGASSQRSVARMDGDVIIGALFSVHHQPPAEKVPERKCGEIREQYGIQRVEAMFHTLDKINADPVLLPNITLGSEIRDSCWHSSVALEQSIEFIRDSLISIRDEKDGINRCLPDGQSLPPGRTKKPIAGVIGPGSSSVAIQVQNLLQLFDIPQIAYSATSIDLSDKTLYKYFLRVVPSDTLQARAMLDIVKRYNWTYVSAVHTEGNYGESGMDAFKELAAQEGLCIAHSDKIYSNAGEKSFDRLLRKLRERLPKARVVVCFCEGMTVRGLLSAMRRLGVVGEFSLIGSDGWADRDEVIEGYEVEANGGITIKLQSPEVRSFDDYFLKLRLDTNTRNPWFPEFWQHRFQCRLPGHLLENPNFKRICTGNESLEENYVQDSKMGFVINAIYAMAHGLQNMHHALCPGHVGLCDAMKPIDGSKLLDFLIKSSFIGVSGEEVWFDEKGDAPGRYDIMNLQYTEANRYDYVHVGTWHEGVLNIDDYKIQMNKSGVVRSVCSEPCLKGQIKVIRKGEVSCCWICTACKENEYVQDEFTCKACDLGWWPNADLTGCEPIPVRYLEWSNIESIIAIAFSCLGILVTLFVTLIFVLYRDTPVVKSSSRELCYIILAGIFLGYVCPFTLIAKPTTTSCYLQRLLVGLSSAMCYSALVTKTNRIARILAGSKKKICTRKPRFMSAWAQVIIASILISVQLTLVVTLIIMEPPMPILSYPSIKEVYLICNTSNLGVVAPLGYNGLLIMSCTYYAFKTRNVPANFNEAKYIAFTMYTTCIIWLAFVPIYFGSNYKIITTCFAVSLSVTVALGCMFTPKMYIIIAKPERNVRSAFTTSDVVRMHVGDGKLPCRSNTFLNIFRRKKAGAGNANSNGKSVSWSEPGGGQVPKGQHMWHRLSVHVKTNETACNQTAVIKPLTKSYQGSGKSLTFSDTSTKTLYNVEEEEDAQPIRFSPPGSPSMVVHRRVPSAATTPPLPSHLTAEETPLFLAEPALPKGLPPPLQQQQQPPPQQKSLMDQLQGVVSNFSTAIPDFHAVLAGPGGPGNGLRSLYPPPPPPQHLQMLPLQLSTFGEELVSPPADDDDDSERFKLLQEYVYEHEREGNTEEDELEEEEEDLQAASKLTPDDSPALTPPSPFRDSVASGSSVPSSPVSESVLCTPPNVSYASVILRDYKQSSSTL

In turn, `CC1CCN(c2c(S(=O)(=O)c3ccc(Cl)cc3)cnc3ccc(Cl)cc23)CC1` gave a Ki in series [1] of 435 nM. In series [2], this compound came in with an inhibition of 92%.

`O=S(=O)(c1ccccc1)c1cnc2ccccc2c1N1CCCCCC1` gave a Ki in series [1] of 310 nM. In series [2], this compound had an inhibition of 79.9%.

With `CC1CCN(c2c(S(=O)(=O)c3ccc(Cl)c(Cl)c3)cnc3ccc(Cl)cc23)CC1`, affinity in series [1] was put at a Ki of 103 nM. For the same compound, the inhibition in series [2] amounted to 86%. In addition, the concentration at 40 min in series [3] was found to be 55 ng/mL. In series [4], the minimal effective dose is above 30 mg/kg. In addition, the solubility in series [5] was below 3 µM.

Regarding `O=S(=O)(c1cccc(Cl)c1)c1cnc2cc(Cl)ccc2c1N1CCC(CO)CC1`, the Ki in series [1] was 30.9 nM. Besides, the concentration at 40 min in series [3] was found to be 193 ng/mL. In series [4], the minimal effective dose was 10 mg/kg. Further, the solubility in series [5] was in the range of 15 to 45 µM (≈ 6.77 to 20.3 µg/mL).

In series [1], `CC1CCN(c2c(S(=O)(=O)c3ccccc3)cnc3ccccc23)CC1` had an inhibition constant (Ki) of 108 nM. Further, the inhibition in series [2] came out at 89.2%.

The compound `O=S(=O)(c1ccccc1)c1cnc2ccccc2c1N1CCCCC1` yielded a Ki in series [1] of 307 nM. Also, in series [2], the inhibition turned out to be 71.4%.

Compound `Cc1ccc2ncc(S(=O)(=O)c3cccc(F)c3)c(N3CCC(C)CC3)c2c1` displayed an inhibition in series [2] of 94%. In series [5], this compound showed a solubility below 3 µM.

In the case of `Cc1ccc(S(=O)(=O)c2cnc3ccccc3c2NCc2ccccc2)cc1`, the affinity in series [1] corresponds to a Ki of 198 nM. The same compound yielded an inhibition in series [2] of 73.5%.

On to `N#Cc1cc(F)cc(S(=O)(=O)c2cnc3cc(Cl)ccc3c2N2CCC(CO)CC2)c1`, for which the affinity in series [1], expressed as Ki, was 24.1 nM. The concentration at 40 min in series [3] stood at 608 ng/mL. Also, the minimal effective dose in series [4] was above 10 mg/kg. Further, the solubility in series [5] lay in the range of 15 to 45 µM (≈ 6.9 to 20.7 µg/mL).

As to `Cc1ccc(S(=O)(=O)c2cnc3ccccc3c2N2CCOCC2)cc1C`, the outcome in series [6] was inactive.

For the compound `CC1CCN(c2c(S(=O)(=O)c3cc(F)cc(F)c3)cnc3cc(Cl)ccc23)CC1`, in series [1], the inhibition constant (Ki) amounted to 68.2 nM. In series [2], the inhibition came out at 94%.

`CCN(CC)c1c(S(=O)(=O)c2ccc(C)cc2)cnc2ccccc12` registered an inhibition constant Ki in series [1] of 201 nM. In series [2], the inhibition was 78.3%.

Turning to `N#Cc1cccc(S(=O)(=O)c2cnc3cc(Cl)ccc3c2N2CCOCC2)c1`, in series [2], the inhibition came out at 73%.

In turn, `Cc1ccc(S(=O)(=O)c2cnc3c(F)cccc3c2N2CCC(C)CC2)cc1F` gave an inhibition in series [2] of 93%.

Compound `Cc1ccc(S(=O)(=O)c2cnc3ccc(Cl)cc3c2N2CCC(C)CC2)cc1` yielded an inhibition in series [2] of 95%.

In series [2], `O=S(=O)(c1ccc(F)c(Cl)c1)c1cnc2ccc(F)cc2c1N1CCOCC1` came in with an inhibition of 58%.

`Cc1ccc(S(=O)(=O)c2cnc3ccc(F)cc3c2N2CCC(C)CC2)cc1C` returned an inhibition in series [2] of 92%.

`Cc1ccc(S(=O)(=O)c2cnc3ccc(F)cc3c2N2CCC(C)CC2)cc1F`: in series [2], the inhibition turned out to be 86%.

Turning to `COc1ccc2ncc(S(=O)(=O)c3cc(Cl)cc(Cl)c3)c(N3CCC(C)CC3)c2c1`, the inhibition in series [2] was found to be 87%.

In series [2], `CC1CCN(c2c(S(=O)(=O)c3cccc(F)c3)cnc3ccc(F)cc23)CC1` gave an inhibition of 76%.

`CC1CCN(c2c(S(=O)(=O)c3ccc(F)cc3)cnc3c(F)cccc23)CC1`: the inhibition in series [2] came to 26%.

With `CC1CCN(c2c(S(=O)(=O)c3cccc(F)c3)cnc3ccc(Cl)cc23)CC1`, the inhibition in series [2] turned out to be 58%.

For `COc1ccc(S(=O)(=O)c2cnc3ccc(C)cc3c2N2CCC(C)CC2)cc1Cl`, in series [2], the inhibition came out at 93%.

`Cc1cc(C)cc(S(=O)(=O)c2cnc3ccc(Cl)cc3c2N2CCOCC2)c1` showed an inhibition in series [2] of 14%.

`O=S(=O)(c1ccccc1)c1cnc2cc(F)ccc2c1N1CCOCC1` registered an inhibition in series [2] of 4%.

`COc1ccc(S(=O)(=O)c2cnc3ccc(Cl)cc3c2N2CCOCC2)cc1Cl`: the inhibition in series [2] turned out to be 33%.

With `CC1CCN(c2c(S(=O)(=O)c3ccc(Cl)c(Cl)c3)cnc3ccc(F)cc23)CC1`, affinity in series [1] was put at a Ki of 55.6 nM. The inhibition in series [2] is 91%. The concentration at 40 min in series [3] is 46 ng/mL. The minimal effective dose in series [4] was found to be 30 mg/kg. This compound showed a solubility in series [5] below 3 µM.

In turn, `COc1ccc(S(=O)(=O)c2cnc3ccc(C)cc3c2N2CCOCC2)cc1` had an inhibition in series [2] of 26%.

Take `CC1CCN(c2c(S(=O)(=O)c3cc(Cl)cc(Cl)c3)cnc3cc(Cl)ccc23)CC1`: the inhibition in series [2] was found to be 93%.

Compound `COc1ccc(S(=O)(=O)c2cnc3ccc(OC)cc3c2N2CCC(C)CC2)cc1` displayed an inhibition in series [2] of 41%.

As for `COc1ccc2ncc(S(=O)(=O)c3ccc(C)c(F)c3)c(N3CCC(C)CC3)c2c1`, the inhibition in series [2] was 73%.

Take `Cc1ccc(S(=O)(=O)c2cnc3ccc(F)cc3c2N2CCC(C)CC2)cc1`: the inhibition in series [2] worked out at 91%.

In series [2], `CN1CCN(c2c(S(=O)(=O)c3ccccc3)cnc3ccccc23)CC1` yielded an inhibition of 7.7%.

Regarding `COc1cccc(S(=O)(=O)c2cnc3ccc(OC)cc3c2N2CCOCC2)c1`, the inhibition in series [2] amounted to 20%.

Take `CC1CCN(c2c(S(=O)(=O)c3ccc(F)cc3)cnc3cc(Cl)ccc23)CC1`: the inhibition in series [2] is 91%.

The compound `Cc1ccc(S(=O)(=O)c2cnc3cc(F)ccc3c2N2CCC(C)CC2)cc1Cl` came in with an inhibition in series [2] of 93%.

`O=S(=O)(c1ccccc1)c1cnc2ccccc2c1N1CCN(c2ccccc2)CC1`: the inhibition in series [2] turned out to be 13.5%.

In series [2], `O=S(=O)(c1ccccc1)c1cnc2cc(Cl)ccc2c1N1CCOCC1` came in with an inhibition of 5%.

On to `CC1CCN(c2c(S(=O)(=O)c3cc(Cl)cc(Cl)c3)cnc3c(F)cccc23)CC1`, for which the inhibition in series [2] was determined as 82%.

Regarding `O=S(=O)(c1ccccc1)c1cnc2ccc(Cl)cc2c1N1CCOCC1`, the inhibition in series [2] was 18%.

On to `O=S(=O)(c1cccc(F)c1)c1cnc2cc(F)ccc2c1N1CCSCC1`, for which the inhibition in series [2] is 62.7%.

In series [2], `N#Cc1cccc(S(=O)(=O)c2cnc3cc(F)ccc3c2N2CCOCC2)c1` displayed an inhibition of 71 to 71.4%.

Regarding `Cc1ccc(S(=O)(=O)c2cnc3cc(F)ccc3c2N2CCC(C)CC2)cc1`, in series [2], the inhibition came out at 88%.
